Measured values collected from several papers.
Target: Phosphatidylinositol 4,5-bisphosphate 3-kinase catalytic subunit beta isoform (PIK3CB, Homo sapiens, UniProt P42338)

SMILES	read-out	method	tested at	remaining binding
FC(F)(F)Oc1cccc(-c2cnc3ccc(-c4ccncc4)nn23)c1	cell-free assay	competition with immobilised ligand	5 µM	48%
CNC(=O)[C@@H]1CC[C@@H](n2c(-c3ccc4cnccc4c3)nc3ccc(C(=O)NCc4cccc(C(N)=O)c4)cc32)C1	binding	competition with immobilised ligand	1 µM	100%
Cc1cnc(Nc2ccc(C(=O)N3CCC(N4CCCC4)CC3)cc2)nc1-c1cc2ccccc2s1	binding	competition with immobilised ligand	1 µM	99%
N[C@H]1CCN(c2nccc(-c3cnn4ncccc34)n2)C1	binding		1 µM	100%
COc1cc(-c2cn(C3CCc4ccccc4N(CC(F)(F)F)C3=O)nn2)ccc1-n1ccc(C)n1 (stereo not drawn)	cell-free assay	competition with immobilised ligand	1 µM	100%
O=C(NCCCN1CCOCC1)c1ccc(Nc2ncc(Cl)c(-c3ccc(Cl)s3)n2)cc1	binding	competition with immobilised ligand	1 µM	99%
Nc1c(C(=O)NCc2ccc(C(=O)NCCCC3CCCCC3)cc2)cnn1-c1ccccc1	cell-free assay	competition with immobilised ligand	0.1 µM	100%
c1cncc(-c2cccc(Nc3nccc(NC4CCCCC4)n3)c2)c1	binding	competition with immobilised ligand	10 µM	100%
CN(C)C(=O)Cn1cc(-c2nc(C3(c4ccc(-c5cnc(N)nc5)cc4)CC3)no2)cn1	cell-free assay	competition with immobilised ligand	1 µM	96%
CN(CCCC(F)(F)F)c1nccc(-c2cnn3ncccc23)n1	binding		1 µM	100%
O=C(Nc1c[nH]nc1C(=O)NC1CCNCC1)c1cc(F)cc(F)c1	binding	competition with immobilised ligand	1 µM	100%
O=c1nc(-c2ccccn2)sc2ccccc12	cell-free assay	competition with immobilised ligand	1 µM	100%
C[C@H]1CCN(c2nccc(-c3cnn4ncccc34)n2)C1	binding		1 µM	65%
CS(=O)(=O)c1cc(C2(NC(=O)c3cncc4c3cnn4-c3ccc(F)cc3)CC2)ccn1	cell-free assay	competition with immobilised ligand	1 µM	100%
COc1cnc(Nc2cccc(S(N)(=O)=O)c2)nc1N1CCN(c2ccccc2)C(=O)C1	binding	competition with immobilised ligand	1 µM	100%
Cc1cnn2ncc(-c3ccnc(N(C)C)n3)c2c1	binding		1 µM	74%
COc1ncc2cc3ccccc3nc2c1C#N	cell-free assay	competition with immobilised ligand	5 µM	100%
COc1ccnn2ncc(-c3ccnc(N(C)C)n3)c12	binding		1 µM	75%
O=C(c1ccc(Nc2ncc(Cl)c(-c3cc4ccccc4s3)n2)cc1)N1CCC(N2CCCC2)CC1	binding	competition with immobilised ligand	1 µM	100%
CCC(=N\O)/C(C)=C/c1ccc(F)cc1	cell-free assay	competition with immobilised ligand	1 µM	99%
F[C@@H]1CCN(c2nccc(-c3cnn4ncccc34)n2)C1	binding		1 µM	100%
